Compound activity: PubChem, Broad Institute
PGC1a acetyl up: raises PGC1a acetylation signal in U2OS cells | U2OS PGC1a acetylation AlphaScreen, overnight | 350,000 compounds, 0.21% hits | activation, % at 15.6 µM | AID 651723;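 active = every replicate reaching activation of at least 50%, whatever the mean replicate activation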;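 also: hits raise the AlphaScreen acetylation signal above neutral controls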
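Test system: U2OS cells expressing flag-PGC1a plus GCN5; Amount: 7000 U2OS cells per well; Compound: single test concentration per compound; Incubation: compound overnight at 37 °C, each detection step 1 h RT; Signal: AlphaScreen lysate read.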
* hit, by the source's call. The list is a sample of the results.

For Cn1cc(C(=O)N/N=C/C(Br)=C\c2ccccc2)ccc1=O the results were PGC1a acetyl up 128*.
For CCn1c2ccccc2c2cc(/C=N/n3c(-c4cc(C)[nH]n4)n[nH]c3=S)ccc21 the results were PGC1a acetyl up -40.
`O=C(Nc1cc(S(=O)(=O)N2CCOCC2)ccc1Cl)c1cc([N+](=O)[O-])ccc1Cl` gave PGC1a acetyl up 67*.
Screening CC(=O)Nc1ccc(Sc2ccc([N+](=O)[O-])o2)cc1 returned PGC1a acetyl up 438*.
Screening COCC(=O)N1C[C@@H](C)[C@@H](OC)CN(C)C(=O)c2ccc(NC(=O)c3cnccn3)cc2OC[C@@H]1C returned PGC1a acetyl up -61.
`COc1ccccc1N=C1NC(=O)/C(=C/c2ccc(N(C)C)cc2)S1` gave PGC1a acetyl up 55*.
Screening O=C1C(N2CCOCC2)=C(n2nnc3ccccc32)C(=O)c2ccccc21 returned PGC1a acetyl up -61.
For COc1cccc(C2c3[nH]c4ccccc4c3CCN2Cc2cnc(C)s2)c1OC (stereo not drawn) the results were PGC1a acetyl up 70*.
For C/C(=C\C(=O)N1CCc2ccccc21)C(=O)O the results were PGC1a acetyl up 60*.
For Nc1ccccc1Oc1ncc(C(F)(F)F)cc1Cl the results were PGC1a acetyl up -46.
`COc1cc(CNCCN2CCOCC2)ccc1OCc1ccc(Cl)cc1Cl` gave PGC1a acetyl up -101.
For NC(=O)COC(=O)CC(NC(N)=O)c1ccc(Cl)cc1 (stereo not drawn) the results were PGC1a acetyl up -107.
Screening CCC(C)NC(=O)c1ccc2c(SCC(=O)O)c3c(nc2c1)CCCC3 (stereo not drawn) returned PGC1a acetyl up -41.
C/C(CC(=O)Nc1ccccc1Br)=N\NC(=O)C(=O)N1CCCC1 was read as PGC1a acetyl up -44.
For CN(c1ncnc(N)c1[N+](=O)[O-])C1CCS(=O)(=O)C1 (stereo not drawn) the results were PGC1a acetyl up -58.
For O=C1C(Cl)=C(N2CCOCC2)C(=O)N1CCc1ccccc1 the results were PGC1a acetyl up -42.
Screening CCOC(=O)C1=C(C)N=c2s/c(=C\c3cccc(OCC(=O)O)c3)c(=O)n2C1c1ccccc1OC (stereo not drawn) returned PGC1a acetyl up -55.
For O=C(Nc1ccc(-c2cn3c(n2)SCC3)cc1)c1ccc2ccccc2n1 the results were PGC1a acetyl up -40.
COc1ccc(S(=O)(=O)N(C)C[C@@H]2Oc3ncc(-c4ccccc4)cc3C(=O)N([C@H](C)CO)C[C@@H]2C)cc1 was read as PGC1a acetyl up -47.
Screening Cc1ccc(N)cc1S(=O)(=O)N(C)C returned PGC1a acetyl up -46.
C[C@H]1CN([C@@H](C)CO)S(=O)(=O)c2ccc(-c3ccccc3)cc2O[C@@H]1CN(C)Cc1cccc(F)c1 was read as PGC1a acetyl up -48.
`CC(C)(C)NC(=O)Cn1nnc(-c2ccc(OCc3c(F)cccc3Cl)cc2)n1` gave PGC1a acetyl up 66*.
For NCC[C@H]1CC[C@@H](NC(=O)C2CCCCC2)[C@@H](CO)O1 the results were PGC1a acetyl up -56.
`C[C@H](CO)N1C[C@H](C)[C@H](CN(C)C(=O)NC2CCCCC2)Oc2cc(C#Cc3ccc(F)cc3)ccc2S1(=O)=O` gave PGC1a acetyl up -55.
For CN1C[C@H](C(=O)N[C@]2(C)O[C@@]3(O)[C@@H]4CCCN4C(=O)[C@H](Cc4ccccc4)N3C2=O)CC2c3cccc4[nH]cc(c34)C[C@H]21 (stereo partly drawn) the results were PGC1a acetyl up -43.
CN1C(C(=O)Nc2ccccn2)=C(O)c2sc(Cl)cc2S1(=O)=O was read as PGC1a acetyl up -53.
For Cc1cc(C(=O)Nc2cccc3c2O[C@H](CN(C)C(=O)Nc2ccc4c(c2)OCO4)[C@@H](C)CN([C@H](C)CO)C3=O)n(C)n1 the results were PGC1a acetyl up -58.
`CN(C)CC(O)c1ccc(C=Cc2ccc(Cl)cc2)cc1` (stereo not drawn) gave PGC1a acetyl up -51.
`NC(=O)C1CCN(C2=C(Cl)C(=O)c3ccccc3C2=O)CC1` gave PGC1a acetyl up 66*.
Cc1cc(/C=C\c2ccc3cc(N(C)C)ccc3[n+]2C)c(C)n1-c1ccccc1 was read as PGC1a acetyl up -68.
Screening CCOc1ccc(N(C(=O)Nc2ccccc2)C2=NCCC2)cc1 returned PGC1a acetyl up -44.
Cc1cc(C)nc(NS(=O)(=O)c2ccc(NC(=O)Nc3ccccc3)cc2)n1 was read as PGC1a acetyl up -97.
`Cc1cc(C)c(C#N)c(N2CCN(c3ccccc3)CC2)n1` gave PGC1a acetyl up -49.
Screening O=C(NCc1cccnc1)c1ccc(NC(=O)c2cccc([N+](=O)[O-])c2)cc1 returned PGC1a acetyl up 171*.
`CN1CCN(/N=C/c2ccc(N(c3ccccc3)c3ccccc3)cc2)CC1` gave PGC1a acetyl up -56.
`O=C(c1ccccc1Cl)N1CCNCC1` gave PGC1a acetyl up -67.
